{"source": "ChEMBL document CHEMBL5653631", "about": "“A Potent and Selective ULK1 Inhibitor Suppresses Autophagy and Sensitizes Cancer Cells to Nutrient Stress” (iScience, 2018)", "key": {"[1]": {"target": "Homeodomain-interacting protein kinase 1 (Homo sapiens) (UniProt Q86Z02)", "sequence (Q86Z02 whole entry, looked up)": "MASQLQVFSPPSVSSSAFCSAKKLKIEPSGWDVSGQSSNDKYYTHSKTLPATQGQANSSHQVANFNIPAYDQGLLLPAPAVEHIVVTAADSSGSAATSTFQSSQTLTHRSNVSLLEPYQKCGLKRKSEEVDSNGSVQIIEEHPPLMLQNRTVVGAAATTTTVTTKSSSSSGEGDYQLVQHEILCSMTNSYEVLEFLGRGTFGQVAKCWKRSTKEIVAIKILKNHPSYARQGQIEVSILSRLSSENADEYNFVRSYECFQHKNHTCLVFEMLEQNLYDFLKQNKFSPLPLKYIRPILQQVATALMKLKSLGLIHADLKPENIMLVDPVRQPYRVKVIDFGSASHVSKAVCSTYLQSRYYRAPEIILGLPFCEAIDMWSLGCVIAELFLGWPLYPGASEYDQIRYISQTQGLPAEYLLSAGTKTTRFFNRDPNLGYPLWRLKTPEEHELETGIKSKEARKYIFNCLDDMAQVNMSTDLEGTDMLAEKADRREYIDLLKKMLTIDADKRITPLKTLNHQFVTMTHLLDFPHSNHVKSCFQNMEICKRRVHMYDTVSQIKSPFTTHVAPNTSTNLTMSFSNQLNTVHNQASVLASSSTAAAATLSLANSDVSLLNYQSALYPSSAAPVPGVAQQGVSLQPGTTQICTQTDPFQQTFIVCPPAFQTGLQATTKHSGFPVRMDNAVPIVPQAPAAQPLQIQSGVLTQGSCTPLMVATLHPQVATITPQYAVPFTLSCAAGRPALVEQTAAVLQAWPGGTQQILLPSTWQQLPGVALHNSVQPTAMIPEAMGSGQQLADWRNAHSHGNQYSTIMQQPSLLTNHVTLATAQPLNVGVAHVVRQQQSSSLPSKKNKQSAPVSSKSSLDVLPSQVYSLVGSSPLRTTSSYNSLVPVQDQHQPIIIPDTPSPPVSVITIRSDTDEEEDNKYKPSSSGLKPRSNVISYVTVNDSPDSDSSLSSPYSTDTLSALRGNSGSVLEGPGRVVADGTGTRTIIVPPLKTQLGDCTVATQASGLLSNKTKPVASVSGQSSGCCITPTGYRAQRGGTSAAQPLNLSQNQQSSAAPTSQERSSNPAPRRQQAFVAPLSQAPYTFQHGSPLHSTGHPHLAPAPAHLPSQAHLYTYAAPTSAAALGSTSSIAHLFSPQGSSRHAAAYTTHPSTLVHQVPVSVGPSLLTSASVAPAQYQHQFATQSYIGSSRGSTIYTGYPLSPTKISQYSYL", "experiment": "Inhibition of human recombinant HIPK1 at 40 nM related to control ULK1"}, "[2]": {"target": "SAFB-like transcription modulator (Homo sapiens) (UniProt Q9NWH9)", "experiment": "Inhibition of human recombinant MET at 40 nM related to control ULK1"}, "[3]": {"target": "Tyrosine-protein kinase Lck (Homo sapiens) (UniProt P06239)", "experiment": "Inhibition of human recombinant LCK at 40 nM related to control ULK1"}, "[4]": {"target": "T1, Serine/threonine-protein kinase ICK (Homo sapiens) (UniProt Q9UPZ9)", "T1 sequence (whole entry)": "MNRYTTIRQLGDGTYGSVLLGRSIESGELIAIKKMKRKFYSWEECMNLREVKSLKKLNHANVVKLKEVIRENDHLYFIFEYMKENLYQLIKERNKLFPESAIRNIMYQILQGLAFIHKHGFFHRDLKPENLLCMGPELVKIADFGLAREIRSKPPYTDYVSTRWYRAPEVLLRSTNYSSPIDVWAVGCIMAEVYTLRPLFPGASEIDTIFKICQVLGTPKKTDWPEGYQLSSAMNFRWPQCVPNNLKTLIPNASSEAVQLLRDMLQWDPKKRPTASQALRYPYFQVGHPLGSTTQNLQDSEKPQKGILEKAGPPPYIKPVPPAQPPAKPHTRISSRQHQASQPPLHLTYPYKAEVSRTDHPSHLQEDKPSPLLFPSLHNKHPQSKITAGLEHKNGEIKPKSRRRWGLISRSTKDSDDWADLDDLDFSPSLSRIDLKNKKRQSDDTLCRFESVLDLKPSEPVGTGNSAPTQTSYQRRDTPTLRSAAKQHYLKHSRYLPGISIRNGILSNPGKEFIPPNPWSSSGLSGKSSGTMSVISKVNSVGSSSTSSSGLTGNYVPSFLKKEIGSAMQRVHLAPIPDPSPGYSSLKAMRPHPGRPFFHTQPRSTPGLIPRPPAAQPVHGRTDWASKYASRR", "experiment": "Inhibition of human recombinant ICK at 40 nM in presence of ATP by radiometric assay relative to control"}, "[5]": {"target": "Cyclin-dependent kinase-like 1 (Homo sapiens) (UniProt Q00532)", "sequence (Q00532 whole entry)": "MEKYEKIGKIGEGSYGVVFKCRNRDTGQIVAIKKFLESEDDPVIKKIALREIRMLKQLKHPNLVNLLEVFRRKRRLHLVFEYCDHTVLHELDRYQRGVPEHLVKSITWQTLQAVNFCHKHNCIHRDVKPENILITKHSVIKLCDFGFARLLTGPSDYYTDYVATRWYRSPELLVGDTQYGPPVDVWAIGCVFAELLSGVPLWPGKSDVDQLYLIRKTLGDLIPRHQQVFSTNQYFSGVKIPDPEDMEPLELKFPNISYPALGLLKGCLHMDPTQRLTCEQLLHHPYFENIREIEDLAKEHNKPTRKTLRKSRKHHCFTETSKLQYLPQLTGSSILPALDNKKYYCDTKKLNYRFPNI", "experiment": "Inhibition of human recombinant CDKL1 at 40 nM related to control ULK1"}, "[6]": {"target": "Serine/threonine-protein kinase 32B (Homo sapiens) (UniProt Q9NY57)", "sequence (Q9NY57 whole entry)": "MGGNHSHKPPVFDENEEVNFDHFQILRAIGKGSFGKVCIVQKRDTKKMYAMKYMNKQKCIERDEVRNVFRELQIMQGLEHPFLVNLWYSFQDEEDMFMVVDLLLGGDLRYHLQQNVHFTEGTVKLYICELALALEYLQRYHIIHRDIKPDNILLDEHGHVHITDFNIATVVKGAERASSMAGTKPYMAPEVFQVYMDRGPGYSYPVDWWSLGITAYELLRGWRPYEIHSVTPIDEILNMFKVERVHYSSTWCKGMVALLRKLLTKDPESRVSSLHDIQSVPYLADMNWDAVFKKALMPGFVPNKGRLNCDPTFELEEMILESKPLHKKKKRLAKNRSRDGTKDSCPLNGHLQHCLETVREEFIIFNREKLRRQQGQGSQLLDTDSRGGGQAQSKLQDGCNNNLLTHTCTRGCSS", "experiment": "Inhibition of human recombinant YANK2 at 40 nM related to control ULK1"}, "[7]": {"target": "PAS domain-containing serine/threonine-protein kinase (Homo sapiens) (UniProt Q96RG2)", "sequence (Q96RG2 whole entry, the tested form may be a part)": "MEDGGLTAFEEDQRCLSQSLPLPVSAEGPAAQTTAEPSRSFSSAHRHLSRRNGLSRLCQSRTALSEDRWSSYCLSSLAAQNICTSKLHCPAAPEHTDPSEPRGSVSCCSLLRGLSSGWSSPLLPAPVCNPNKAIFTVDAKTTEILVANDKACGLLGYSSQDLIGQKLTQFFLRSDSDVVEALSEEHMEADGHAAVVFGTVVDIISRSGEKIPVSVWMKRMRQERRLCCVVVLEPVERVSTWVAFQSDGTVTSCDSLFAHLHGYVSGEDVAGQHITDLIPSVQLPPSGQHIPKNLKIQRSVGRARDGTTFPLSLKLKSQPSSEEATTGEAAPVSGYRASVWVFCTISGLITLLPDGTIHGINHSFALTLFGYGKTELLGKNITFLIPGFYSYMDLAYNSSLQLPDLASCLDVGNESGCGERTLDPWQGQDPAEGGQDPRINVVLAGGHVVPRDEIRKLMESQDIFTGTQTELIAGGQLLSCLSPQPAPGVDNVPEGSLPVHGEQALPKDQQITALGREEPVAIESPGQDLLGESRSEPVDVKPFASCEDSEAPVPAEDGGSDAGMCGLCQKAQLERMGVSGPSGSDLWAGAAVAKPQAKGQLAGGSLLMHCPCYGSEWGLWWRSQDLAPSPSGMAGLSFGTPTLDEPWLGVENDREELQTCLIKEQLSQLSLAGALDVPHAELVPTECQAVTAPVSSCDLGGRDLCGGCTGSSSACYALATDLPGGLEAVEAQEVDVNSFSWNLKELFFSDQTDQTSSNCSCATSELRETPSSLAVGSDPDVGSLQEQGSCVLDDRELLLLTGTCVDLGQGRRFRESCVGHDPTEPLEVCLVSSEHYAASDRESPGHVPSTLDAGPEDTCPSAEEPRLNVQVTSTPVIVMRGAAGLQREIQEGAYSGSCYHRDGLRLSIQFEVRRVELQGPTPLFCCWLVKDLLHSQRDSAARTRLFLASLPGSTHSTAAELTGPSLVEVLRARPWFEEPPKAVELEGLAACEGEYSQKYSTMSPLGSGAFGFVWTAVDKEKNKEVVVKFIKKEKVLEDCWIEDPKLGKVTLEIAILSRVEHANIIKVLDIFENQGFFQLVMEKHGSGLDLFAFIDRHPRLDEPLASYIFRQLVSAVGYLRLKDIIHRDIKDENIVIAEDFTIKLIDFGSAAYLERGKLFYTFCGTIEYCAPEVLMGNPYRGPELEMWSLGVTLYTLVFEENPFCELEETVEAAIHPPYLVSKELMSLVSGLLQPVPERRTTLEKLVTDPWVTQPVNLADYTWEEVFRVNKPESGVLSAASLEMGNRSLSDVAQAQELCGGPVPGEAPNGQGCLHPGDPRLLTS", "experiment": "Inhibition of human recombinant PASK at 40 nM related to control ULK1"}, "[8]": {"target": "Tyrosine-protein kinase JAK1 (Homo sapiens) (UniProt P23458)", "experiment": "Inhibition of human recombinant JAK1 at 40 nM in presence of ATP by radiometric assay relative to control"}, "[9]": {"target": "T2, Ephrin type-A receptor 8 (Homo sapiens) (UniProt P29322)", "T2 sequence (whole entry)": "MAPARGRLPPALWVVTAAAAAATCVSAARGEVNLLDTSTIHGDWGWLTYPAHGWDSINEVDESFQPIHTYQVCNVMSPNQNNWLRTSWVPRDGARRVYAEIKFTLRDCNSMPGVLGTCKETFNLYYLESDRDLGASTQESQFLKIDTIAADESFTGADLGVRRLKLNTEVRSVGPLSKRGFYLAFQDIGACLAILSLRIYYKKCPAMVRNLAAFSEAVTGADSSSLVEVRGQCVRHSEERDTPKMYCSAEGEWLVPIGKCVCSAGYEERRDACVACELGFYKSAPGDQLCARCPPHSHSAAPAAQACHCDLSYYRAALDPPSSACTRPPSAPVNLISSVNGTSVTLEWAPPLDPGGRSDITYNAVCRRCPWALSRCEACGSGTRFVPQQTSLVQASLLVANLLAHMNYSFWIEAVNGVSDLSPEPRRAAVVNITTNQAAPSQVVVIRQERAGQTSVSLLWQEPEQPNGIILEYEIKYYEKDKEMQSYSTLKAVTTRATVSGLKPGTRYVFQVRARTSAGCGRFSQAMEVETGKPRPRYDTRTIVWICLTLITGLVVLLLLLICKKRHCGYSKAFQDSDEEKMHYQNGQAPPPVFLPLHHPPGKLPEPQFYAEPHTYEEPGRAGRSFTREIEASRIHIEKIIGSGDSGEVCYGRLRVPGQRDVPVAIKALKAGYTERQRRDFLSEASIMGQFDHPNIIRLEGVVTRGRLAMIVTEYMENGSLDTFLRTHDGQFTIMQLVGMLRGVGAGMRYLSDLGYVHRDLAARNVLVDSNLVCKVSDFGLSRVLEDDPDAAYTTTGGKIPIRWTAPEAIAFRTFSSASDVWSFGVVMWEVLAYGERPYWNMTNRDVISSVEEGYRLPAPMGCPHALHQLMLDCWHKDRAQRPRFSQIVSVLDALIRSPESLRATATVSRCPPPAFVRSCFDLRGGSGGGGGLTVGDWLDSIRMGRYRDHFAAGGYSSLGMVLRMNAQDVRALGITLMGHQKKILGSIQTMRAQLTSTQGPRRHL", "experiment": "Inhibition of human recombinant EphA8 at 15 nM in presence of ATP by radiometric assay relative to control"}, "[10]": {"target": "Cyclin-dependent kinase 12 (Homo sapiens) (UniProt Q9NYV4)", "sequence (Q9NYV4 whole entry, looked up)": "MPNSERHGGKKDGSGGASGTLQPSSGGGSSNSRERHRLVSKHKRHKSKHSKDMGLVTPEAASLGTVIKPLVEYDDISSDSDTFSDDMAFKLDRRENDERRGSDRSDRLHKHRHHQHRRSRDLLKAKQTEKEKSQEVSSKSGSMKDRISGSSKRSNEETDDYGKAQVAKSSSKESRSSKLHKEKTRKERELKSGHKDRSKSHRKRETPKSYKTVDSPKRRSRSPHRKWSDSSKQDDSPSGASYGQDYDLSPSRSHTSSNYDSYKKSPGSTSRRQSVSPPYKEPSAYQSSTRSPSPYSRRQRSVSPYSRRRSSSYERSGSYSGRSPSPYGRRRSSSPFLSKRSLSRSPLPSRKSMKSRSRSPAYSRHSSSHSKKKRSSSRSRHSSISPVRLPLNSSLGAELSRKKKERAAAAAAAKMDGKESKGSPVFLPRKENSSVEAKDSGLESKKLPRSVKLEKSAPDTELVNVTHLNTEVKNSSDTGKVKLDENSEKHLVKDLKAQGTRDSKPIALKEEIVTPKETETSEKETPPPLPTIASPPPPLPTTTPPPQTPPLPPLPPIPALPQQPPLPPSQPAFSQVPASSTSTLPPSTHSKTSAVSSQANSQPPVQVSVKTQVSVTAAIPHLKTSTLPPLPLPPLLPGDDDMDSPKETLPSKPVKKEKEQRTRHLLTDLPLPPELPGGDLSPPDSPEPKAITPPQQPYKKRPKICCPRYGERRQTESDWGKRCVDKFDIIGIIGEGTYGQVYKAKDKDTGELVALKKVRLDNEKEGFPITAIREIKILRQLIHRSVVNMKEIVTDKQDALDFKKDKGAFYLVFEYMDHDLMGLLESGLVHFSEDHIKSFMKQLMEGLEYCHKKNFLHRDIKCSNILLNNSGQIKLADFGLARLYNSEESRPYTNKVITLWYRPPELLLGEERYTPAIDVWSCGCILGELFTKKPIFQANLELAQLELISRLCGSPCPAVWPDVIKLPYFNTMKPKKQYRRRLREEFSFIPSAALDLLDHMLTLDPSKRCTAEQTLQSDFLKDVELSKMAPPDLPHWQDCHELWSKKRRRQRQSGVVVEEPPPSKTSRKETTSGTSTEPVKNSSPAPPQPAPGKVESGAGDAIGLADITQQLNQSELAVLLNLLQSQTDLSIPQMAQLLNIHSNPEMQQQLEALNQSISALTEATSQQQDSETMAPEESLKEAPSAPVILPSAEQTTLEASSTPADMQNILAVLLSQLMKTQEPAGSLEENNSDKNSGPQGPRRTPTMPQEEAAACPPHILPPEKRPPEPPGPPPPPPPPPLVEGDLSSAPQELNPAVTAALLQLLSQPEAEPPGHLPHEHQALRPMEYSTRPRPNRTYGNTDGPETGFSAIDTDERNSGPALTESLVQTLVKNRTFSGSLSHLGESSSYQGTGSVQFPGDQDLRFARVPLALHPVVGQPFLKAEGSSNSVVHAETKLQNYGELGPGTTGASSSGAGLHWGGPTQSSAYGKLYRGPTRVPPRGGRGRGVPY", "experiment": "Inhibition of human recombinant CRK7 at 15 nM in presence of ATP by radiometric assay relative to control"}, "[11]": {"target": "Serine/threonine-protein kinase pim-2 (Homo sapiens) (UniProt Q9P1W9)", "sequence (Q9P1W9 whole entry, looked up)": "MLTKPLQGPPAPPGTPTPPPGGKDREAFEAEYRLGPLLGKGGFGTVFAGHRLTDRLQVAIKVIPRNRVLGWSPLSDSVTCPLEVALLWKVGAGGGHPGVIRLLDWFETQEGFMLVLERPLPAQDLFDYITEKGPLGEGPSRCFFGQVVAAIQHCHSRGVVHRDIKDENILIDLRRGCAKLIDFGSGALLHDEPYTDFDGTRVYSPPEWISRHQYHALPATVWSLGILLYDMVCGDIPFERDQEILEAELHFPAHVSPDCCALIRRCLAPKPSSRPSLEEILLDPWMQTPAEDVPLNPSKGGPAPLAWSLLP", "experiment": "Inhibition of human recombinant PIM2 at 15 nM related to control ULK1"}, "[12]": {"target": "RAC-alpha serine/threonine-protein kinase (Homo sapiens) (UniProt P31749)", "experiment": "Inhibition of human recombinant AKT1 at 15 nM in presence of ATP by radiometric assay relative to control", "in_short": "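Panel of 327 recombinant human kinases in radiometric activity assays, each screened in duplicate at a single inhibitor concentration; percent activity remaining relative to vehicle control, percent inhibition taken as 100 minus activity remaining.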"}, "[13]": {"target": "Calcium/calmodulin-dependent protein kinase type 1G (Homo sapiens) (UniProt Q96NX5)", "experiment": "Inhibition of human recombinant CaMK1g at 500 nM related to control ULK1"}, "[14]": {"target": "Cyclin-dependent kinase 4 (Homo sapiens) (UniProt P11802)", "experiment": "Inhibition of human recombinant CDK4 at 500 nM in presence of ATP by radiometric assay relative to control"}, "[15]": {"target": "Serine/threonine-protein kinase PLK3 (Homo sapiens) (UniProt Q9H4B4)", "experiment": "Inhibition of human recombinant PLK3 at 500 nM in presence of ATP by radiometric assay relative to control"}}, "data": [{"smiles": "O=C(N[C@@H](C1CC1)C(F)(F)F)c1cc(-c2cnn3cc(-c4ccc(F)cc4)cnc23)cs1", "values": [{"measurement": "fold change (FC)", "setting": "[1]", "result": 0}, {"measurement": "fold change (FC)", "setting": "[2]", "result": 0.22}, {"measurement": "fold change (FC)", "setting": "[3]", "result": 0}, {"measurement": "inhibition", "setting": "[4]", "result": 0, "unit": "%"}, {"measurement": "fold change (FC)", "setting": "[5]", "result": 0.21}, {"measurement": "fold change (FC)", "setting": "[6]", "result": 0.04}, {"measurement": "fold change (FC)", "setting": "[7]", "result": 0.16}, {"measurement": "inhibition", "setting": "[8]", "result": 0, "unit": "%"}]}, {"smiles": "CC(C)[C@H](NC(=O)c1cc(-c2cnn3cc(-c4ccc(OCCN5CCCCC5)cc4)cnc23)cs1)C(F)(F)F", "values": [{"measurement": "inhibition", "setting": "[9]", "result": 0, "unit": "%"}, {"measurement": "inhibition", "setting": "[10]", "result": 4, "unit": "%"}, {"measurement": "fold change (FC)", "setting": "[11]", "result": 0}, {"measurement": "inhibition", "setting": "[12]", "result": 0, "unit": "%"}]}, {"smiles": "CNC(=O)c1ccccc1Oc1nc(Nc2cc(OC)c(OC)c(OC)c2)ncc1Br", "values": [{"measurement": "fold change (FC)", "setting": "[13]", "result": 0.08}, {"measurement": "inhibition", "setting": "[14]", "result": 0, "unit": "%"}, {"measurement": "inhibition", "setting": "[15]", "result": 0, "unit": "%"}]}]}
